From ChEMBL document CHEMBL2021778, “Neurosteroid analogues. 17. Inverted binding orientations of androsterone enantiomers at the steroid potentiation site on γ-aminobutyric acid type A receptors” (J Med Chem, 2012)
Activity calls are given as the source filed them. No cut-off for these calls is given here.

Legend:
Oocyte [1] = test: Modulation of rat alpha1beta2gamma2L GABAA receptor expressed in Xenopus laevis oocytes assessed as potentiation of GABA-induced chloride currents at 1 uM by electrophysiology assay relative to control; type: cell-based
Oocyte [2] = test: Modulation of rat alpha1beta2gamma2L GABAA receptor expressed in Xenopus laevis oocytes assessed as potentiation of GABA-induced chloride currents at 10 uM by electrophysiology assay relative to control; type: cell-based
Xenopus laevis [3] = test: Anesthetic effect on Xenopus laevis tadpole assessed as loss of swimming reflex at 10 uM; type: functional, organism-based
In short: (§1)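 Tadpoles, 10 per group, exposed at 10 μM. Each animal was scored for swimming reflex, and for death without overnight recovery from loss of swimming reflex. Results are given as the number of animals out of 10.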

Xenopus laevis [4] = test: Anesthetic effect on Xenopus laevis tadpole assessed as loss of righting reflex; type: functional, organism-based
In short: (§2)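 Xenopus laevis tadpoles, N = 10 or more per concentration, at five or more concentrations from 0.01 μM to 30 μM. Loss of righting reflex (LRR) and loss of swimming reflex (LSR) were scored. EC50 and nHill were taken from concentration–response curves. Recovery was checked after an overnight period. Mean ± SEM.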

[5] = Displacement of [35S]TBPS from GABAA receptor picrotoxin binding site in rat brain membranes; type: cell membranes
Oocyte [6] = test: Modulation of rat alpha1beta2gamma2L GABAA receptor expressed in Xenopus laevis oocytes assessed as […] at 10 uM by electrophysiology assay relative to GABA; type: cell-based
In short: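 Rat α1β2γ2L receptors in Xenopus oocytes, two-electrode voltage clamp at −70 mV. Current gated directly by 10 μM compound without GABA, expressed as the ratio to the current from 2 μM GABA. At least four oocytes. Mean ± SEM.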

Oocyte [7] = test: Modulation of rat alpha1beta2gamma2L GABAA receptor expressed in Xenopus laevis oocytes assessed as potentiation of GABA-induced chloride currents at 0.1 uM by electrophysiology assay relative to control; type: cell-based
Rattus norvegicus = species: Rattus norvegicus; test: Displacement of [35S]TBPS from GABAA receptor picrotoxin binding site in rat brain membranes at 10 uM; type: cell membranes
Oocyte [8] = test: Modulation of GABAA receptor alpha1(Q241L)beta2gamma2L mutant expressed in Xenopus laevis oocytes assessed as potentiation of GABA-induced chloride currents at 1 uM by electrophysiology assay; type: cell-based
In short: (§3)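 Oocytes were coinjected with α1(Q241L) cRNA plus wild-type β2 and γ2L cRNA. Recording was by two-electrode voltage clamp at −70 mV, 2–5 days after injection. Responses to a sequence of compound applications were normalised, 4 oocytes per receptor type.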

Xenopus laevis [9] = species: Xenopus laevis; test: Toxicity in Xenopus laevis tadpole assessed as mortality at 10 uM; type: organism-based; settings: in vivo; in short: as §1
Xenopus laevis [10] = test: Anesthetic effect on Xenopus laevis tadpole assessed as loss of swimming reflex; type: functional, organism-based; in short: as §2
Oocyte [11] = test: Modulation of GABAA receptor alpha1(Q241L)beta2gamma2L mutant expressed in Xenopus laevis oocytes assessed as potentiation of GABA-induced chloride currents at 0.5 uM by electrophysiology assay; type: cell-based; in short: as §3
Oocyte [12] = test: Modulation of rat alpha1beta2gamma2L GABAA receptor expressed in Xenopus laevis oocytes assessed as potentiation of GABA-induced chloride currents at 0.5 uM by electrophysiology assay relative to control; type: cell-based

For `C[C@]12CC[C@@H](O)C[C@@H]1C[C@H](OCc1ccccc1)[C@@H]1[C@@H]2CC[C@]2(C)C(=O)CC[C@@H]12`, the Ratio (Oocyte [1]) was 0.9, the Ratio (Oocyte [2]) was 0.76 and the Activity (Xenopus laevis [3]) was “inactive”. The EC50 (Xenopus laevis [4]) was > 10000 nM, the IC50 [5] was > 10000 nM and the Ratio (Oocyte [6]) was 0. It also gave a Ratio (Oocyte [7]) of 0.97 and an inhibition (Rattus norvegicus) of 35%.

With `C[C@@]12CCC3C(CC[C@@H]4C[C@@H](O)CC[C@@]34C)C1CCC2=O` (single isomer, unassigned) the Ratio (Oocyte [1]) was 3.66, the Ratio (Oocyte [2]) was 18.9 and the IC50 [5] was 311 nM. The Ratio (Oocyte [6]) was 0.03 and the Ratio (Oocyte [7]) was 1.27.

For `C[C@]12CC[C@@H](O)C[C@@H]1CC[C@@H]1[C@@H]2[C@@H](OCc2ccccc2)C[C@]2(C)C(=O)CC[C@@H]12`, the Ratio (Oocyte [1]) was 2.96, the Ratio (Oocyte [2]) was 24.4 and the Activity (Oocyte [8]) was “inactive”. The Activity (Xenopus laevis [9]) was “Toxic”, the EC50 (Xenopus laevis [4]) was 200 nM and the IC50 [5] was 285 nM. The Ratio (Oocyte [6]) was 0.2, the Ratio (Oocyte [7]) was 1.08 and the EC50 (Xenopus laevis [10]) was 870 nM.

`C[C@@]12CC[C@H](O)C[C@H]1CC[C@@H]1[C@@H]2[C@H](OCc2ccccc2)C[C@]2(C)[C@H]1CC[C@]21CO1` showed a Ratio (Oocyte [1]) of 1.3, a Ratio (Oocyte [2]) of 3.21 and an EC50 (Xenopus laevis [4]) of 2640 nM. It also gave an IC50 [5] of 2050 nM, a Ratio (Oocyte [6]) of 0.05 and a Ratio (Oocyte [7]) of 1.01. The EC50 (Xenopus laevis [10]) was 2740 nM.

In the case of `C[C@@]12CC[C@H](O)C[C@H]1C[C@@H](OCc1ccccc1)[C@@H]1[C@@H]2CC[C@@]2(C)C(=O)CC[C@@H]12`, the Ratio (Oocyte [1]) is reported as 5.74, the Ratio (Oocyte [2]) is reported as 25.2 and the Activity (Oocyte [8]) is reported as “inactive”. The EC50 (Xenopus laevis [4]) was 1210 nM, the IC50 [5] was 168 nM and the Ratio (Oocyte [6]) was 0.11. It also gave a Ratio (Oocyte [7]) of 1.25 and an EC50 (Xenopus laevis [10]) of 2930 nM.

For `C[C@@]12CC[C@H](O)C[C@H]1CC[C@@H]1[C@@H]2[C@H](OCc2ccccc2)C[C@@]2(C)C(=O)CC[C@@H]12`, the Ratio (Oocyte [1]) was 0.85, the Ratio (Oocyte [2]) was 0.6 and the Activity (Xenopus laevis [9]) was “Toxic”. For the same compound, the EC50 (Xenopus laevis [4]) was 1960 nM, the IC50 [5] was > 10000 nM and the Ratio (Oocyte [6]) was 0. The Ratio (Oocyte [7]) was 0.89 and the EC50 (Xenopus laevis [10]) was 3450 nM.

`C[C@]12CC[C@@H](O)C[C@@H]1CC[C@@H]1[C@@H]2[C@@H](OCc2ccccc2)C[C@@]2(C)[C@H]1CC[C@@]21CO1` gave a Ratio (Oocyte [1]) of 21.2, a Ratio (Oocyte [2]) of 31.1 and an EC50 (Xenopus laevis [4]) of 70 nM. It also gave an IC50 [5] of 15 nM, a Ratio (Oocyte [6]) of 0.42 and a Ratio (Oocyte [7]) of 2.99. For the same compound, the Activity (Oocyte [11]) was “inactive”, the EC50 (Xenopus laevis [10]) was 270 nM and the Activity (Oocyte [12]) was “inactive”.

Compound `C[C@]12CC[C@@H](O)C[C@@H]1C[C@H](OCc1ccccc1)[C@@H]1[C@@H]2CC[C@@]2(C)[C@H]1CC[C@@]21CO1` has a Ratio (Oocyte [1]) of 0.88, a Ratio (Oocyte [2]) of 0.77 and an EC50 (Xenopus laevis [4]) of 3220 nM. The IC50 [5] was 6750 nM, the Ratio (Oocyte [6]) was 0.09 and the Ratio (Oocyte [7]) was 0.83. It also gave an EC50 (Xenopus laevis [10]) of 7940 nM.

`C[C@]12CC[C@@H](O)C[C@@H]1CC[C@@H]1[C@@H]2CC[C@@]2(C)[C@H]1CC[C@@]21CO1` showed a Ratio (Oocyte [1]) of 21.9, a Ratio (Oocyte [2]) of 33.7 and an IC50 [5] of 105 nM. For the same compound, the Ratio (Oocyte [6]) was 0.22 and the Ratio (Oocyte [7]) was 3.11.

Compound `C[C@@]12CC[C@H](O)C[C@H]1CCC1C2CC[C@]2(C)C1CC[C@]21CO1` (single isomer, unassigned) has a Ratio (Oocyte [1]) of 15.9, a Ratio (Oocyte [2]) of 26.3 and an IC50 [5] of 467 nM. It also gave a Ratio (Oocyte [6]) of 0.1 and a Ratio (Oocyte [7]) of 2.62.

For `CC(=O)[C@H]1CC[C@H]2[C@@H]3CC[C@H]4C[C@H](O)CC[C@]4(C)[C@H]3CC[C@]12C` [BREXANOLONE], the Ratio (Oocyte [1]) was 3.89, the Ratio (Oocyte [2]) was 9.65 and the IC50 [5] was 74 nM. For the same compound, the Ratio (Oocyte [6]) was 0.37, the Ratio (Oocyte [7]) was 1.26 and the Activity (Oocyte [11]) was “inactive”. For the same compound, the Activity (Oocyte [12]) was “inactive”.

For `C[C@@]12CC[C@H](O)C[C@H]1C[C@@H](OCc1ccccc1)[C@@H]1[C@@H]2CC[C@]2(C)[C@H]1CC[C@]21CO1`, the Ratio (Oocyte [1]) was 20.3, the Ratio (Oocyte [2]) was 32.4 and the EC50 (Xenopus laevis [4]) was 310 nM. The IC50 [5] was 52 nM, the Ratio (Oocyte [6]) was 0.22 and the Ratio (Oocyte [7]) was 3.47. The Activity (Oocyte [11]) was “inactive”, the EC50 (Xenopus laevis [10]) was 550 nM and the Activity (Oocyte [12]) was “inactive”.

For `C[C@]12CC[C@@H](O)C[C@@H]1CC[C@@H]1[C@@H]2CC[C@]2(C)C(=O)CC[C@@H]12` [ANDROSTERONE], the Ratio (Oocyte [1]) was 1.41, the Ratio (Oocyte [2]) was 5.44 and the Activity (Xenopus laevis [3]) was “inactive”. For the same compound, the IC50 [5] was 410 nM, the Ratio (Oocyte [6]) was 0.02 and the Ratio (Oocyte [7]) was 0.97.
